In ChEMBL document CHEMBL1817567, “Design of benzimidazole- and benzoxazole-2-thione derivatives as inhibitors of bacterial hyaluronan lyase” (Eur J Med Chem, 2011):
pIC50: −log10 of the molar value. Converted amounts (≈) assume the structure as drawn. The source made the active and inactive calls. The calls are words filed in the database; no cut-off is given here.

Assays:
[1] = Inhibition of Streptococcus agalactiae 4755 hyaluronidase at pH 7.4 after 3 hrs by turbidimetric analysis
Procedure, shortened: (§1)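 Same turbidimetric hyaluronan-lyase assay at pH 7.4 (citrate–phosphate/NaCl): SagHyal4755 2.9 ng, hyaluronan (2 mg/ml stock), BSA, 3.8% DMSO final, 3 h at 37 °C. CTAB (2.5%, in 0.5 M NaOH) precipitation, 20 min at 25 °C, A600. Activity scaled between no-inhibitor and no-enzyme samples.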

[2] = target: T1, Hyaluronidase (Bos taurus) (UniProt Q8SQG8+Q5E985); assay: Inhibition of bovine testes hyaluronidase at 200 uM after 30 mins at pH 5 by turbidimetric analysis; assay type: protein assay
[3] = target: T1, Hyaluronidase (Bos taurus); assay: Inhibition of bovine testes hyaluronidase at 380 uM after 30 mins at pH 5 by turbidimetric analysis; assay type: protein assay
[4] = target: T1, Hyaluronidase (Bos taurus); assay: Inhibition of bovine testes hyaluronidase at 49 uM after 30 mins at pH 5 by turbidimetric analysis; assay type: protein assay
[5] = target: T1, Hyaluronidase (Bos taurus); assay: Inhibition of bovine testes hyaluronidase at 4200 uM after 30 mins at pH 5 by turbidimetric analysis; assay type: protein assay
[6] = target: T1, Hyaluronidase (Bos taurus); assay: Inhibition of bovine testes hyaluronidase at 460 uM after 30 mins at pH 5 by turbidimetric analysis; assay type: protein assay
[7] = target: T1, Hyaluronidase (Bos taurus); assay: Inhibition of bovine testes hyaluronidase at 180 uM after 30 mins at pH 5 by turbidimetric analysis; assay type: protein assay
[8] = target: T1, Hyaluronidase (Bos taurus); assay: Inhibition of bovine testes hyaluronidase at 190 uM after 30 mins at pH 5 by turbidimetric analysis; assay type: protein assay
[9] = target: T1, Hyaluronidase (Bos taurus); assay: Inhibition of bovine testes hyaluronidase at 170 uM after 30 mins at pH 5 by turbidimetric analysis; assay type: protein assay
[10] = target: T1, Hyaluronidase (Bos taurus); assay: Inhibition of bovine testes hyaluronidase at 100 uM after 30 mins at pH 5 by turbidimetric analysis; assay type: protein assay
[11] = target: T1, Hyaluronidase (Bos taurus); assay: Inhibition of bovine testes hyaluronidase at 400 uM after 30 mins at pH 5 by turbidimetric analysis; assay type: protein assay
[12] = target: T1, Hyaluronidase (Bos taurus); assay: Inhibition of bovine testes hyaluronidase at 3800 uM after 30 mins at pH 5 by turbidimetric analysis; assay type: protein assay
[13] = target: T1, Hyaluronidase (Bos taurus); assay: Inhibition of bovine testes hyaluronidase at 130 uM after 30 mins at pH 5 by turbidimetric analysis; assay type: protein assay
[14] = target: T1, Hyaluronidase (Bos taurus); assay: Inhibition of bovine testes hyaluronidase at 63 uM after 30 mins at pH 5 by turbidimetric analysis; assay type: protein assay
[15] = target: T1, Hyaluronidase (Bos taurus); assay: Inhibition of bovine testes hyaluronidase at 80 uM after 30 mins at pH 5 by turbidimetric analysis; assay type: protein assay
[16] = target: T1, Hyaluronidase (Bos taurus); assay: Inhibition of bovine testes hyaluronidase at 2000 uM after 30 mins at pH 5 by turbidimetric analysis; assay type: protein assay
[17] = target: T1, Hyaluronidase (Bos taurus); assay: Inhibition of bovine testes hyaluronidase at 150 uM after 30 mins at pH 5 by turbidimetric analysis; assay type: protein assay
[18] = Aqueous solubility of the compound in water; assay type: physicochemical
Procedure, shortened: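 Turbidity at 600 nm of test compound in DMSO added to citrate–phosphate buffer (pH 5 and pH 7.4), water and BSA (0.2 mg/ml stock), at various concentrations, read against a water reference. Enzyme testing used only concentrations showing no turbidity.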

Streptococcus agalactiae = assay: Inhibition of Streptococcus agalactiae 4755 hyaluronidase at 100 uM after 30 mins at pH 5.0 by turbidimetric analysis
Procedure, shortened: (§2)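 SagHyal4755 (2.9 ng) with BSA and hyaluronan (2 mg/ml stock) in citrate–phosphate/NaCl buffer pH 5.0, 3.8% DMSO final, 30 min at 37 °C. Stopped by alkaline 2.5% CTAB, then 20 min at 25 °C. Residual-substrate turbidity read at 600 nm; no-inhibitor sample = 100%, no-enzyme sample = 0% activity. Enzyme-free compound controls were run.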

[19] = Inhibition of Streptococcus agalactiae 4755 hyaluronidase at pH 7.4; procedure, shortened: as §1
[20] = Inhibition of Streptococcus agalactiae 4755 hyaluronidase at pH 5.0 after 30 mins by turbidimetric analysis; procedure, shortened: as §2

Row | Structure (SMILES) | pIC50 [1] | inhibition [2] | inhibition [3] | inhibition [4] | inhibition [5] | inhibition [6] | inhibition [7] | inhibition [8] | inhibition [9] | inhibition [10] | inhibition [11] | inhibition [12] | inhibition [13] | inhibition [14] | inhibition [15] | inhibition [16] | inhibition [17] | pIC50 [19] | pIC50 [20] | also measured
1 | CCCCCCCn1c(-c2ccc(O)cc2)c(C)c2cc(O)ccc21 | – | – | – | – | – | – | – | – | – | – | – | – | – | – | – | – | – | 4.92 | – | –
2 | O=C(CCC1CCCCC1)n1c(=S)oc2ccccc21 | 4.70 | inactive | inactive | inactive | inactive | inactive | inactive | inactive | inactive | inactive | inactive | inactive | inactive | inactive | inactive | inactive | inactive | – | 3.64 | –
3 | CCCn1c(-c2ccc(O)cc2)c(C)c2cc(O)ccc21 | – | – | – | – | – | – | – | – | – | – | – | – | – | – | – | – | – | 3.80 | – | –
4 | O=C(COc1ccccc1)n1c(=S)oc2ccccc21 | 4.21 | inactive | inactive | inactive | inactive | inactive | inactive | inactive | inactive | inactive | inactive | inactive | inactive | inactive | inactive | inactive | inactive | – | 3.67 | –
5 | O=C(CCc1ccccc1)n1c(=S)[nH]c2ccccc21 | 4.54 | inactive | inactive | inactive | inactive | inactive | inactive | inactive | inactive | inactive | inactive | inactive | inactive | inactive | inactive | inactive | inactive | – | – | solubility [18]: 100 µM (≈ 28.2 µg/mL); inhibition (Streptococcus agalactiae): 5%
6 | Cc1c(-c2ccc(O)cc2)n(C)c2ccc(O)cc12 | – | – | – | – | – | – | – | – | – | – | – | – | – | – | – | – | – | 3.66 | – | –
7 | Sc1nc2ccccc2[nH]1 [2-MERCAPTOBENZIMIDAZOLE] | 2.73 | inactive | inactive | inactive | inactive | inactive | inactive | inactive | inactive | inactive | inactive | inactive | inactive | inactive | inactive | inactive | inactive | – | 2.94 | –
8 | Cc1c(-c2ccc(O)cc2)[nH]c2ccc(O)cc12 | – | – | – | – | – | – | – | – | – | – | – | – | – | – | – | – | – | 3.55 | – | –
9 | O=C1O[C@H]([C@@H](O)CO)C(O)=C1O [ASCORBIC ACID] | – | inactive | inactive | inactive | inactive | inactive | inactive | inactive | inactive | inactive | inactive | inactive | inactive | inactive | inactive | inactive | inactive | – | 2.21 | –
10 | CCCCCn1c(-c2ccc(O)cc2)c(C)c2cc(O)ccc21 | – | – | – | – | – | – | – | – | – | – | – | – | – | – | – | – | – | 4.44 | – | –
11 | CC(=O)n1c(=S)n(C(C)=O)c2ccccc21 | 5.30 | inactive | inactive | inactive | inactive | inactive | inactive | inactive | inactive | inactive | inactive | inactive | inactive | inactive | inactive | inactive | inactive | 5.30 | 3.80 | –

Further lines, with some results ahead:

Row | pIC50 [1] | inhibition [2] | inhibition [3] | inhibition [4] | inhibition [5] | inhibition [6] | inhibition [7] | inhibition [8] | inhibition [9] | inhibition [10] | inhibition [11] | inhibition [12] | inhibition [13] | inhibition [14] | inhibition [15] | inhibition [16] | inhibition [17] | pIC50 [19] | pIC50 [20] | Structure (SMILES) | also measured
12 | 4.60 | inactive | inactive | inactive | inactive | inactive | inactive | inactive | inactive | inactive | inactive | inactive | inactive | inactive | inactive | inactive | inactive | – | – | CCCCCCCCCC(=O)n1c(=S)oc2ccccc21 | solubility [18]: 100 µM (≈ 30.5 µg/mL); inhibition (Streptococcus agalactiae): 41%
13 | 4.16 | inactive | inactive | inactive | inactive | inactive | inactive | inactive | inactive | inactive | inactive | inactive | inactive | inactive | inactive | inactive | inactive | – | 3.59 | O=C(Cc1ccccc1)n1c(=S)oc2ccccc21 | –
14 | 3.25 | inactive | inactive | inactive | inactive | inactive | inactive | inactive | inactive | inactive | inactive | inactive | inactive | inactive | inactive | inactive | inactive | – | – | O=C(OCc1ccccc1)n1c(=S)oc2ccccc21 | solubility [18]: 100 µM (≈ 28.5 µg/mL); inhibition (Streptococcus agalactiae): inactive
15 | 4.32 | inactive | inactive | inactive | inactive | inactive | inactive | inactive | inactive | inactive | inactive | inactive | inactive | inactive | inactive | inactive | inactive | – | 3.89 | CCC(=O)n1c(=S)oc2ccccc21 | –
16 | 4.38 | inactive | inactive | inactive | inactive | inactive | inactive | inactive | inactive | inactive | inactive | inactive | inactive | inactive | inactive | inactive | inactive | – | 3.90 | CC(=O)n1c(=S)oc2ccccc21 | –
17 | 4.62 | inactive | inactive | inactive | inactive | inactive | inactive | inactive | inactive | inactive | inactive | inactive | inactive | inactive | inactive | inactive | inactive | – | 4.82 | O=C(CCc1ccccc1)n1c(=S)oc2ccccc21 | –
